Assays:
MRC5 [1] = assay: Cytotoxicity on MRC-5 cells at 6.25 uM; assay type: functional; settings: Homo sapiens
How it was run: (§1)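 MRC-5 human diploid embryonic lung cells seeded at 5 000/well, washed after 24 h, then given 2-fold drug dilutions (25, 12.5, 6.25, 3.13 µM) in RPMI + 5% FCS, final DMSO below 0.5%. Incubated 7 days at 37 °C, 5% CO2. MTT colorimetric read-out, scored as % reduction of absorbance at 540 nm versus untreated controls.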

Trypanosoma brucei [2] = assay: Percentage of activity against Trypanosoma brucei at 1.56 uM; assay type: functional
How it was run: (§2)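 Bloodstream-form T. brucei in HMI-9 medium, 10 000 parasites/well, exposed to 12.5, 6.25, 3.13 and 1.56 µM drug for 4 days. Read-out is % inhibition of parasite multiplication. Macrophage toxicity judged on mouse primary peritoneal macrophages.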

Trypanosoma cruzi [3] = assay: Percentage of activity against Trypanosoma cruzi at 12.5 uM; Toxic upon mouse primary peritoneal macrophages; assay type: functional, organism-based
How it was run: (§3)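 Mouse peritoneal macrophages, 30 000/well, infected after 24 h with about 100 000 T. cruzi trypomastigotes per well plus 2-fold drug dilutions (12.5–1.56 µM). Incubated 4 days at 37 °C, 5% CO2. Methanol-fixed, Giemsa-stained and scored microscopically as % reduction of total parasite load (free trypomastigotes plus intracellular amastigotes) versus untreated controls.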

MRC5 [4] = assay: Cytotoxicity on MRC-5 cells at 12.5 uM; assay type: functional; settings: Homo sapiens; how it was run: as §1
Leishmania infantum [5] = assay: Percentage of activity against Leishmania infantum at 6.25 uM; Toxic upon mouse primary peritoneal macrophages; assay type: functional, organism-based
How it was run: (§4)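 Starch-stimulated mouse peritoneal macrophages, 30 000/well, infected after 24 h with spleen-derived L. infantum amastigotes (10:1) together with 2-fold drug dilutions (12.5–1.56 µM). Incubated 7 days at 37 °C, 5% CO2. Wright-stained slides scored microscopically as % reduction of total parasite load or of infected macrophages. Uninfected treated cultures judged microscopically for macrophage toxicity.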

Plasmodium falciparum = assay: In vitro sensitivity for Plasmodium falciparum FcB1R; assay type: functional, organism-based
How it was run: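 Asynchronous P. falciparum cultures in human erythrocytes (0.5% parasitemia, 1% haematocrit) exposed to serially diluted drug for 24 h at 37 °C. [3H]hypoxanthine (0.5 µCi/well) then added for a further 24 h. Uptake compared with drug-free controls on the same plate. IC50 taken from the concentration–response curve, averaged over independent experiments. DMSO ≤0.1%.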

Trypanosoma cruzi [6] = assay: In Vitro evaluation for the percentage of activity towards Trypanosoma cruzi at 6.25 uM Concentration; Toxic upon mouse primary peritoneal macrophages; assay type: functional, organism-based; how it was run: as §3
Leishmania infantum [7] = assay: In Vitro evaluation for the percentage of activity towards Leishmania infantum at 3.13 uM Concentration; Toxic upon mouse primary peritoneal macrophages; assay type: functional, organism-based; how it was run: as §4
Trypanosoma cruzi [8] = assay: Percentage of activity against Trypanosoma cruzi at 1.56 uM; assay type: functional; how it was run: as §3
Trypanosoma cruzi [9] = assay: In Vitro evaluation for the percentage of activity towards Trypanosoma cruzi at 3.13 uM Concentration; Toxic upon mouse primary peritoneal macrophages; assay type: functional, organism-based; how it was run: as §3
Trypanosoma brucei [10] = assay: Percentage of activity against Trypanosoma brucei at 12.5 uM; assay type: functional; how it was run: as §2
MRC5 [11] = assay: Cytotoxicity on MRC-5 cells at 3.13 uM; assay type: functional; settings: Homo sapiens; how it was run: as §1
Leishmania infantum [12] = assay: Percentage of activity against Leishmania infantum at 12.5 uM Concentration; Toxic upon mouse primary peritoneal macrophages; assay type: functional, organism-based; how it was run: as §4
Leishmania infantum [13] = assay: Percentage of activity against Leishmania infantum at 1.56 uM; assay type: functional; how it was run: as §4
Trypanosoma brucei [14] = assay: Percentage of activity against Trypanosoma brucei at 6.25 uM; assay type: functional; how it was run: as §2
MRC5 [15] = assay: Cytotoxicity on MRC-5 cells at 25 uM; assay type: functional; settings: Homo sapiens; how it was run: as §1
Trypanosoma brucei [16] = assay: Percentage of activity against Trypanosoma brucei at 3.13 uM; assay type: functional; how it was run: as §2
Trypanosoma cruzi [17] = assay: Percentage of activity against Trypanosoma cruzi at 6.25 uM Concentration; assay type: functional; how it was run: as §3
Trypanosoma cruzi [18] = assay: Percentage of activity against Trypanosoma cruzi at 12.5 uM; assay type: functional; how it was run: as §3
Trypanosoma cruzi [19] = assay: Percentage of activity against Trypanosoma cruzi at 3.13 uM; assay type: functional; how it was run: as §3
Leishmania infantum [20] = assay: Percentage of activity against Leishmania infantum 6.25 uM; assay type: functional; how it was run: as §4
Leishmania infantum [21] = assay: In Vitro evaluation for the percentage of activity towards Leishmania infantum at 12.5 uM Concentration; assay type: functional; how it was run: as §4
Leishmania infantum [22] = assay: Percentage of activity against Leishmania infantum at 3.13 uM; assay type: functional; how it was run: as §4
Leishmania infantum [23] = assay: In Vitro evaluation for the percentage of activity towards Leishmania infantum at 1.56 uM Concentration; Toxic upon mouse primary peritoneal macrophages; assay type: functional, organism-based; how it was run: as §4

Compound | IC50 (Plasmodium falciparum) | cytotoxicity at 6.25 µM (MRC5 [1]) | Percent inhibition of parasite multiplication (Trypanosoma brucei [2]) | cytotoxicity at 12.5 µM (MRC5 [4]) | Parasite load reduction (Trypanosoma cruzi [8]) | Inhibition of parasite multiplication (Trypanosoma brucei [10]) | cytotoxicity at 3.13 µM (MRC5 [11]) | Antileishmanial activity (% reduction of parasite load) (Leishmania infantum [13]) | Inhibition of parasite multiplication (Trypanosoma brucei [14]) | cytotoxicity at 25 µM (MRC5 [15]) | Parasite growth inhibition (Trypanosoma brucei [16]) | Reduction of T. cruzi parasite load (Trypanosoma cruzi [17]) | T. cruzi parasite load reduction (Trypanosoma cruzi [18]) | Reduction of T. cruzi parasite load (Trypanosoma cruzi [19]) | Antileishmanial activity (% reduction of parasite load) (Leishmania infantum [20]) | Percent inhibition of Leishmania infantum (Leishmania infantum [21]) | Percent antileishmanial activity (reduction of parasite load) (Leishmania infantum [22]) | further results
COc1ccc2nc3cc(Cl)ccc3c(NCCCN(CCCNc3c4ccc(Cl)cc4nc4ccc(OC)cc34)C(=O)CCN3CCOCC3)c2c1 | 26 nM | 100% | 100% | 100% | 40% | 100% | 80% | – | 100% | 100% | 100% | – | – | 60% | – | – | – | Cytotoxicity (Trypanosoma cruzi [3]): Toxic; Cytotoxicity (Leishmania infantum [23]): Toxic; Cytotoxicity (Leishmania infantum [5]): Toxic; Cytotoxicity (Trypanosoma cruzi [6]): Toxic; Cytotoxicity (Leishmania infantum [7]): Toxic; Cytotoxicity (Leishmania infantum [12]): Toxic
COc1ccc2nc3cc(Cl)ccc3c(NCCCN(CCCNc3c4ccc(Cl)cc4nc4ccc(OC)cc34)C(=O)C(C)N)c2c1 (stereo unspecified) | > 500 nM | 40% | 100% | 100% | 0% | 100% | 20% | 0% | 100% | 100% | 100% | 0% | 0% | 0% | 0% | 0% | 0% | –
COc1ccc2nc3cc(Cl)ccc3c(NCCCN(CCCNc3c4ccc(Cl)cc4nc4ccc(OC)cc34)C(=O)CCC(=O)N3CCOCC3)c2c1 | 436 nM | 0% | 100% | 20% | 0% | 100% | 0% | 0% | 100% | 60% | 100% | 0% | 60% | 0% | 0% | 0% | 0% | –
COc1ccc2nc3cc(Cl)ccc3c(NCCCN(CCCNc3c4ccc(Cl)cc4nc4ccc(OC)cc34)C(=O)CNC(=O)OC(C)(C)C)c2c1 | 92 nM | 20% | 100% | 100% | 0% | 100% | 0% | 0% | 100% | 100% | 100% | 40% | 80% | 0% | 60% | 80% | 40% | –
COc1ccc2nc3cc(Cl)ccc3c(NCCCN(CCCNc3c4ccc(Cl)cc4nc4ccc(OC)cc34)C(=O)C(CCCCN)NC(=O)OC(C)(C)C)c2c1 (stereo unspecified) | > 500 nM | 40% | 100% | 100% | 0% | 100% | 0% | 0% | 100% | 100% | 100% | 90% | 99% | 40% | 0% | 40% | 0% | –

Continued by falling IC50 (Plasmodium falciparum), values first:

IC50 (Plasmodium falciparum) | Compound | cytotoxicity at 6.25 µM (MRC5 [1]) | Percent inhibition of parasite multiplication (Trypanosoma brucei [2]) | cytotoxicity at 12.5 µM (MRC5 [4]) | Parasite load reduction (Trypanosoma cruzi [8]) | Inhibition of parasite multiplication (Trypanosoma brucei [10]) | cytotoxicity at 3.13 µM (MRC5 [11]) | Antileishmanial activity (% reduction of parasite load) (Leishmania infantum [13]) | Inhibition of parasite multiplication (Trypanosoma brucei [14]) | cytotoxicity at 25 µM (MRC5 [15]) | Parasite growth inhibition (Trypanosoma brucei [16]) | Reduction of T. cruzi parasite load (Trypanosoma cruzi [17]) | T. cruzi parasite load reduction (Trypanosoma cruzi [18]) | Reduction of T. cruzi parasite load (Trypanosoma cruzi [19]) | Antileishmanial activity (% reduction of parasite load) (Leishmania infantum [20]) | Percent inhibition of Leishmania infantum (Leishmania infantum [21]) | Percent antileishmanial activity (reduction of parasite load) (Leishmania infantum [22]) | further results
330 nM | COc1ccc2nc3cc(Cl)ccc3c(NCCCCN(CCCNc3c4ccc(Cl)cc4nc4ccc(OC)cc34)C(=O)C(C)NC(=O)OC(C)(C)C)c2c1 (stereo unspecified) | 0% | 100% | 100% | 0% | 100% | 0% | 0% | 100% | 100% | 100% | 70% | 90% | 20% | 40% | 70% | 20% | –
109 nM | COc1ccc2nc3cc(Cl)ccc3c(NCCN(CCNc3c4ccc(Cl)cc4nc4ccc(OC)cc34)C(=O)C(C)NC(=O)OC(C)(C)C)c2c1 (stereo unspecified) | 0% | 99% | 0% | 0% | 100% | 0% | 0% | 100% | 100% | 100% | 40% | 60% | 0% | 60% | 90% | 20% | –
55 nM | COc1ccc2nc3cc(Cl)ccc3c(NCCCNCCCNc3c4ccc(Cl)cc4nc4ccc(OC)cc34)c2c1 | 100% | 100% | 100% | 60% | 100% | 100% | 40% | 100% | 100% | 100% | – | – | – | – | – | – | Cytotoxicity (Trypanosoma cruzi [3]): Toxic; Cytotoxicity (Leishmania infantum [5]): Toxic; Cytotoxicity (Trypanosoma cruzi [6]): Toxic; Cytotoxicity (Leishmania infantum [7]): Toxic; Cytotoxicity (Trypanosoma cruzi [9]): Toxic; Cytotoxicity (Leishmania infantum [12]): Toxic

From ChEMBL document CHEMBL1133105, “Antimalarial, antitrypanosomal, and antileishmanial activities and cytotoxicity of bis(9-amino-6-chloro-2-methoxyacridines): influence of the linker” (J Med Chem, 2000)
